The target in data set [1] is T1, Glutamate receptor ionotropic, NMDA 2B (Homo sapiens, UniProt Q05586+Q13224). The experiment in a line: Antagonist activity at NMDA NR2B receptor assessed as calcium flux. The format is functional. A general note: Calcium assays in cells follow changes in intracellular calcium, usually with a dye or a luminescent sensor.
The target of data set [2] is T1, Glutamate receptor ionotropic, NMDA 2B. Put plainly: Binding affinity to NMDA NR2B receptor.
The nature of data set [3]: Oral bioavailability in rat at 10 mg/kg. It counts as ADME, organism-based. To be noted: in vivo. Put shortly:
(§1)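 Rats were dosed 2 mg/kg iv and 10 mg/kg po in separate arms. Plasma Cmax, plasma half-life, clearance and oral bioavailability were derived from these two dosings.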

For the next data set, the system named is Rattus norvegicus. Put plainly: Reduction in hyperalgesic response in po dosed carrageenan-induced hyperalgesia rat model. The format is functional. In outline:
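Carrageenan was used to induce hyperalgesia in rats, and test compound was given orally. Behavioral responses to noxious stimuli were scored, and the hyperalgesic response was expressed as % reduction versus control. ED50 was derived from oral dosing.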

Data set [4] in a line: Cmax in rat at 2 mg/kg, iv and 10 mg/kg, po. It counts as ADME, organism-based. To be noted: in vivo. In outline: as §1
Data set [5] can be described thus: Half life in rat at 2 mg/kg, iv and 10 mg/kg, po. It counts as ADME, organism-based. To be noted: in vivo. In outline: as §1
Data set [6] is described as follows: Clearance in rat at 2 mg/kg, iv and 10 mg/kg, po. To be noted: in vivo. It counts as ADME, organism-based. In outline: as §1

For orientation: IC50 means the concentration at which inhibition is half-maximal. A word on the Ki: it is a dissociation constant, usually derived from enzyme kinetics or from competition with a known ligand. The bioavailability is the share of a dose that reaches the circulation, judged against a reference dose that is usually intravenous. High values mean good availability, low ones poor availability. What is called ED50 is the midpoint of the dose-response relation. Lower therefore signals greater potency. In general, Cmax refers to the highest concentration seen after dosing. What is called half-life is the time needed for the level to fall by half in the phase considered. A higher half-life goes with slow decline.

T1 sequence (Q13224 whole entry, one chain of several): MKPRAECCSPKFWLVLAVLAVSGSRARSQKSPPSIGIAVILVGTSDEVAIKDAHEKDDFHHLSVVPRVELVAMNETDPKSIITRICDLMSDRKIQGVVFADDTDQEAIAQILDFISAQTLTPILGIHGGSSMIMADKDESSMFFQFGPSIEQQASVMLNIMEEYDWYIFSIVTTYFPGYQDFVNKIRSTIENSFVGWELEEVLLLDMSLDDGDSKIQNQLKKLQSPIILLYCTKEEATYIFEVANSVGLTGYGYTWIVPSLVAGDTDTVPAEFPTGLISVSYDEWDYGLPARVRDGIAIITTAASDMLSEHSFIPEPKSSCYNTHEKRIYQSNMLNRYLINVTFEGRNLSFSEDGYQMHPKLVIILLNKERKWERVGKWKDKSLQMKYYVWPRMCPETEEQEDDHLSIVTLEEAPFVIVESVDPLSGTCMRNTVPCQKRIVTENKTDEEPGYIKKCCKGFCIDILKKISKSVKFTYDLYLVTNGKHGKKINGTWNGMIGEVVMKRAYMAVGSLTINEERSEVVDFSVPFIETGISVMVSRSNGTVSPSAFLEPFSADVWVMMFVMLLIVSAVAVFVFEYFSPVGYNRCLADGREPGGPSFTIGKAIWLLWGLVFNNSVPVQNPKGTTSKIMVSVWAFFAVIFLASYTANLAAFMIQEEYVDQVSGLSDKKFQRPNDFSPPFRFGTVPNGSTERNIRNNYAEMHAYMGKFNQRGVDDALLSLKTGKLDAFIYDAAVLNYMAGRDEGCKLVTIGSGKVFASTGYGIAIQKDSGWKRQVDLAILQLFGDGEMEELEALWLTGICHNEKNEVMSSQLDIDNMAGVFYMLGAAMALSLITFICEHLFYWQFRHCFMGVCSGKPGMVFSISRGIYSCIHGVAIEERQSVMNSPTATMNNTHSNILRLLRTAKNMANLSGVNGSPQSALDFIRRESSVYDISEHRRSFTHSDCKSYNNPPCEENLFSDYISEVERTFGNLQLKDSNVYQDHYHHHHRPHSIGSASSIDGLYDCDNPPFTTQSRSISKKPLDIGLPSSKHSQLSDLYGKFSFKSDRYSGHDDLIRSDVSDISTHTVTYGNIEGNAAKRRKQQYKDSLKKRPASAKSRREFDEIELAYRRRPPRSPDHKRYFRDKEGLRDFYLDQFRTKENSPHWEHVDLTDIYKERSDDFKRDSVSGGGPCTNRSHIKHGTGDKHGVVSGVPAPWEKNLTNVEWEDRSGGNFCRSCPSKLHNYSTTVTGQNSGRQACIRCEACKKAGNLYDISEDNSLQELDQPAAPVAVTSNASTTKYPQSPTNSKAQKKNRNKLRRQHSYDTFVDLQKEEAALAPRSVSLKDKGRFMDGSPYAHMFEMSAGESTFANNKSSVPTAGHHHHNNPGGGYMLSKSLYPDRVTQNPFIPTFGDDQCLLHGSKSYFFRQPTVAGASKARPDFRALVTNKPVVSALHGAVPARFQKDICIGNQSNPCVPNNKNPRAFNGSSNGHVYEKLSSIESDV

`FC(F)(F)Oc1ccc(C2=NCC(c3ccccc3C(F)(F)F)N2)cc1Cl` (configuration not stated): in data set [1], the IC50 amounted to 1.27 µM. This compound came in with a Ki in data set [2] of 0.353 µM.

Turning to `N=C1c2ccc(OC(F)(F)F)cc2CN1Cc1cccc2ccoc12`, the half-inhibitory concentration (IC50) in data set [1] came out at 0.012 µM. In addition, the Ki in data set [2] amounted to 0.0022 µM.

`FC(F)(F)Oc1ccc(C2=NC(c3cccc(Cl)c3)CN2)cc1Cl` (configuration not stated): in data set [1], the IC50 came to 0.266 µM. The same compound returned a Ki in data set [2] of 0.066 µM.

Take `FC(F)(F)Oc1ccc(C2=NCCCC(c3ccccc3)N2)cc1` (configuration not stated): the Ki in data set [2] was 4.2 µM.

With `COc1ccccc1CN1Cc2cc(OC(F)(F)F)ccc2C1=N`, the IC50 in data set [1] is 0.0059 µM. Also, the bioavailability in data set [3] is 5%. In the data set with Rattus norvegicus, this compound gave an ED50 of 20 mg/kg. Also, the Cmax in data set [4] was determined as 0.215 µM. This compound gave a half-life in data set [5] of 2 h. The compound also yielded a Ki in data set [2] of 0.0036 µM. In data set [6], this compound gave a clearance of 3.96 L/h/kg.

Regarding `FC(F)(F)Oc1ccc(C2=NC(c3cc(Cl)cc(Cl)c3)CN2)cc1Cl` (configuration not stated), the IC50 in data set [1] was 3.67 µM. The Ki in data set [2] worked out at 0.223 µM.

In the case of `COc1ccccc1C1CN=C(c2ccc(OC(F)(F)F)c(Cl)c2)N1` (configuration not stated), in data set [1], the IC50 is 0.108 µM. The Ki in data set [2] amounted to 0.075 µM.

For the compound `FC(F)(F)Oc1ccc(C2=NCC(c3ccccc3OC(F)(F)F)N2)cc1Cl` (configuration not stated), the IC50 in data set [1] was determined as 3.48 µM. Further, in data set [2], the Ki was found to be 0.505 µM.

`N=C1c2ccc(OC(F)(F)F)cc2CN1Cc1cccc(Cl)c1`: in data set [1], the IC50 was found to be 0.049 µM. In addition, the affinity in data set [2], expressed as Ki, was 0.008 µM.

`OC1CN=C(c2ccc(OC(F)(F)F)cc2)NC1c1ccccc1` (configuration not stated) yielded a Ki in data set [2] of 7.35 µM.

Consider `FC(F)(F)Oc1ccc(C2=NC(c3cccc(Cl)c3)CN2)cc1` (configuration not stated), for which, in data set [1], the IC50 came to 1.98 µM. The compound also displayed a Ki in data set [2] of 0.296 µM.

As for `Cc1cc(C)cc(CN2Cc3cc(OC(F)(F)F)ccc3C2=N)c1`, the IC50 in data set [1] was determined as 0.039 µM. Moreover, the Ki in data set [2] was found to be 0.002 µM.

Source of the values: ChEMBL document CHEMBL1139975, “Cyclic benzamidines as orally efficacious NR2B-selective NMDA receptor antagonists” (Bioorg Med Chem Lett, 2007).
